Here are results for six compounds from ChEMBL document CHEMBL1146564, “Absolute configuration of sesquiterpenes from Crossopetalum tonduzii and their inhibitory effects on Epstein-Barr virus early antigen activation in Raji cells” (J Nat Prod, 2003).

Each structure is given as a SMILES string.

Common to all, as to type: cell-based
Data set [1] deals with Raji. Briefly: Inhibition of 12-O-tetradecanoylphorbol-13-acetate-induced EBV-early antigen activation in human Raji cells at 100 molar ratio after 48 hrs relative to TPA. Also noted: scale not given: the % may be the effect or the level left. The following applies: human gammaherpesvirus 4. In short, it runs like this: (§1)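 EBV-EA induction in Raji cells (RPMI-1640). Cells were held 48 h at 37 °C with n-butyric acid (4 mmol), TPA (32 pmol = 20 ng/mL) and compound at 10–1000 mol ratio/TPA (0.32–32 nmol). EA-positive cells were detected on smears by indirect immunofluorescence. Induction is expressed as percentage relative to the TPA-only positive control. β-Carotene served as reference.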

Data set [2] has as its system Raji. Briefly: Inhibition of 12-O-tetradecanoylphorbol-13-acetate-induced EBV-early antigen activation in human Raji cells at 500 molar ratio after 48 hrs relative to TPA. Details: scale not given: the % may be the effect or the level left. The following applies: human gammaherpesvirus 4. In outline:
as §1

Data set [3] has as its system Raji. Briefly: Inhibition of 12-O-tetradecanoylphorbol-13-acetate-induced EBV-early antigen activation in human Raji cells at 1000 molar ratio after 48 hrs relative to TPA. As to conditions: human gammaherpesvirus 4. Details: scale not given: the % may be the effect or the level left. In short, it runs like this: as §1
Data set [4] relates to Raji. Briefly: Inhibition of 12-O-tetradecanoylphorbol-13-acetate-induced EBV-early antigen activation in human Raji cells at 10 molar ratio after 48 hrs relative to TPA. Also noted: scale not given: the % may be the effect or the level left. The following applies: human gammaherpesvirus 4. In outline: as §1
Data set [5] in a line: Cytotoxicity against human Raji cells assessed as cell viability at 1000 molar ratio/TPA after 48 hrs. As to conditions: read-out: Activity. In short, it runs like this:
(§2)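 Raji cells (EBV genome-carrying Burkitt's lymphoma lymphoblastoid line) in RPMI-1640 were incubated 48 h at 37 °C with n-butyric acid (4 mmol), TPA (32 pmol = 20 ng/mL) and test compound at 10, 100, 500 or 1000 mol ratio to TPA (0.32, 3.2, 16, 32 nmol). Viability is given as percentage of Raji cells.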

A short description of data set [6]: Cytotoxicity against human Raji cells assessed as cell viability at 500 molar ratio/TPA after 48 hrs. As to conditions: read-out: Activity. In outline: as §2
Data set [7] is described as follows: Cytotoxicity against human Raji cells assessed as cell viability at 100 molar ratio/TPA after 48 hrs. The following applies: read-out: Activity. In short, it runs like this: as §2
A short description of data set [8]: Cytotoxicity against human Raji cells assessed as cell viability at 10 molar ratio/TPA after 48 hrs. As to conditions: read-out: Activity. In outline:
as §2

With `CCC(C)C(=O)OC[C@]12[C@H](OC(=O)c3ccccc3)[C@@H](OC(C)=O)[C@@H]3[C@@H](OC(C)=O)[C@]1(OC3(C)C)[C@@](C)(O)C[C@H](O)[C@@H]2OC(C)=O` (stereo not given in full), the Activity with Raji [1] is 73.7%; with Raji [2] it was 31.2%; with Raji [3], 0%; in the data set on Raji [4] it was 90.5%. Further, the viability at 48 h, 1000 molar ratio/TPA in data set [5] came to 60%. Moreover, the viability at 48 h, 500 molar ratio/TPA in data set [6] was above 80%. In data set [7], the viability at 48 h, 100 molar ratio/TPA is above 80%. Further, the viability at 48 h, 10 molar ratio/TPA in data set [8] was above 80%.

For `CCC(C)C(=O)OC[C@]12[C@H](OC(=O)c3ccccc3)[C@@H](O)[C@@H]3[C@@H](O)[C@]1(OC3(C)C)[C@@](C)(O)C[C@H](OC(C)=O)[C@@H]2OC(C)=O` (stereo not given in full), the Activity amounted to 74% with Raji [1], 32.7% in the data set on Raji [2], 0% in the data set with Raji [3] and 90.1% in the data set with Raji [4]. Also, the viability at 48 h, 1000 molar ratio/TPA in data set [5] was 60%. Also, in data set [6], the viability at 48 h, 500 molar ratio/TPA is above 80%. The viability at 48 h, 100 molar ratio/TPA in data set [7] was above 80%. Further, the viability at 48 h, 10 molar ratio/TPA in data set [8] was above 80%.

Take `CCC(C)C(=O)OC[C@]12[C@H](OC(=O)c3ccccc3)[C@@H](OC(C)=O)[C@@H]3[C@@H](O)[C@]1(OC3(C)C)[C@@](C)(O)C[C@H](OC(C)=O)[C@@H]2OC(C)=O` (stereo not given in full): the Activity in the data set with Raji [1] worked out at 77.4%; with Raji [2], 21.8%; with Raji [3] it was 0%; with Raji [4], 94.1%. The viability at 48 h, 1000 molar ratio/TPA in data set [5] is 70%. The viability at 48 h, 500 molar ratio/TPA in data set [6] is above 80%. The viability at 48 h, 100 molar ratio/TPA in data set [7] was above 80%. For the same compound, the viability at 48 h, 10 molar ratio/TPA in data set [8] is above 80%.

On to `CCC(C)C(=O)OC[C@]12[C@H](OC(=O)c3ccccc3)[C@@H](OC(C)=O)[C@@H]3[C@@H](OC(C)=O)[C@]1(OC3(C)C)[C@@](C)(O)C[C@H](OC(C)=O)[C@@H]2OC(C)=O` (stereo not given in full), for which the Activity in the data set with Raji [1] turned out to be 79.2%; in the data set on Raji [2], 22%; in the data set with Raji [3], 0%; in the data set with Raji [4] it was 96.7%. In addition, in data set [5], the viability at 48 h, 1000 molar ratio/TPA was 70%. In addition, the viability at 48 h, 500 molar ratio/TPA in data set [6] was above 80%. Further, in data set [7], the viability at 48 h, 100 molar ratio/TPA is above 80%. Also, the viability at 48 h, 10 molar ratio/TPA in data set [8] is above 80%.

`CC1=C(/C=C/C(C)=C/C=C/C(C)=C/C=C/C=C(C)/C=C/C=C(C)/C=C/C2=C(C)CCCC2(C)C)C(C)(C)CCC1` [BETA CAROTENE]: the values for the Activity with Raji [3] and in the data set with Raji [4] were 8.6% and 100%, respectively. Also, the viability at 48 h, 500 molar ratio/TPA in data set [6] is 80%. Moreover, the viability at 48 h, 100 molar ratio/TPA in data set [7] was determined as 100%. In addition, the viability at 48 h, 10 molar ratio/TPA in data set [8] was determined as 100%.

Consider `CCC(C)C(=O)OC[C@]12[C@H](OC(=O)c3ccccc3)[C@@H](OC(C)=O)[C@@H]3[C@@H](OC(C)=O)[C@]1(OC3(C)C)[C@@](C)(O)C[C@H](OC(=O)c1ccccc1)[C@@H]2OC(C)=O` (stereo not given in full), for which the Activity in the data set on Raji [1] worked out at 75.9%; with Raji [2], 33.8%; in the data set with Raji [3] it was 4.6%; with Raji [4], 96%. In addition, the viability at 48 h, 1000 molar ratio/TPA in data set [5] turned out to be 60%. Further, the viability at 48 h, 500 molar ratio/TPA in data set [6] was above 80%. Besides, the viability at 48 h, 100 molar ratio/TPA in data set [7] was above 80%. For the same compound, in data set [8], the viability at 48 h, 10 molar ratio/TPA was above 80%.
